Source: ChEMBL document CHEMBL2346637, “Effects of alkyl side chain modification of coenzyme Q10 on mitochondrial respiratory chain function and cytoprotection” (Bioorg Med Chem, 2013)

Tests used:
CCRF-CEM [1] = test: Cytoprotective effect in human CEM cells assessed as reduction of diethyl maleate-induced oxidative stress measured cell viability at 5 uM incubated for 17 hrs prior to diethyl maleate challenge measured after 6 hrs by trypan blue exclusion assay relative to untreated control; assay type: functional
How it was run: (§1)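 CEM cells seeded at 5 × 10⁵ cells/mL with compound and held 17 h at 37 °C, 5% CO₂. Oxidative stress then induced with 5 mM DEM for 6 h. Viability counted on a hemocytometer by 0.4% trypan blue exclusion and expressed as percent of untreated control (untreated = 100%). Means ± S.E.M., n = 3.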

CCRF-CEM [2] = test: Cytoprotective effect in human CEM cells assessed as reduction of diethyl maleate-induced oxidative stress measured cell viability at 1 uM incubated for 17 hrs prior to diethyl maleate challenge measured after 6 hrs by trypan blue exclusion assay relative to untreated control; assay type: functional; how it was run: as §1
CCRF-CEM [3] = test: Cytoprotective effect in human CEM cells assessed as reduction of diethyl maleate-induced oxidative stress measured cell viability at 0.5 uM incubated for 17 hrs prior to diethyl maleate challenge measured after 6 hrs by trypan blue exclusion assay relative to untreated control; assay type: functional; how it was run: as §1
CCRF-CEM [4] = test: Cytoprotective effect in human CEM cells assessed as reduction of diethyl maleate-induced oxidative stress measured cell viability at 0.1 uM incubated for 17 hrs prior to diethyl maleate challenge measured after 6 hrs by trypan blue exclusion assay relative to untreated control; assay type: functional; how it was run: as §1
CCRF-CEM [5] = test: (§2) Blockade of diethyl maleate-induced mitochondrial membrane potential collapse in human CEM cells assessed as cells with intact mitochondrial membrane potential at 1 uM incubated for 16 hrs prior to diethyl maleate challenge measured after 120 mins by TMRM-based flow cytometric analysis (reference value: 12%); assay type: functional
How it was run: (§3)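 Pretreatment: CEM cells (5 × 10⁵) with or without compound for 16 h, then 5 mM DEM for 120 min. Cells washed and resuspended in PBS with glucose, stained with 250 nM TMRM for 15 min at 37 °C in the dark, washed, and read at once by flow cytometry (488 nm excitation, FL2-H). 10,000 events per run. Percentage of cells with intact potential taken from the top-right quadrant. FCCP served as depolarized control. Means ± SEM of three independent experiments in duplicate.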

CCRF-CEM [6] = test: as §2, with “at 0.5” for “at 1”; assay type: functional; how it was run: as §3
CCRF-CEM [7] = test: Antioxidant activity in human CEM cells assessed as suppression of diethyl maleate-induced ROS production at 2.5 uM incubated for 16 hrs prior to diethyl maleate challenge measured after 1 hr by DCFH-DA staining-based flow cytometric analysis relative to untreated control; assay type: functional
How it was run: (§4)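 CEM cells (5 × 10⁵ in 1 mL) preincubated with compound 16 h at 37 °C, 5% CO₂; then 5 mM DEM for 1 h. Cells washed in PBS and loaded with 10 µM DCFH-DA for 25 min at 37 °C in the dark, then washed twice. Read by flow cytometry, 488 nm excitation, FL1-H 530 nm channel, 10,000 events after debris gating.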

CCRF-CEM [8] = test: Antioxidant activity in human CEM cells assessed as suppression of diethyl maleate-induced ROS production at 1 uM incubated for 16 hrs prior to diethyl maleate challenge measured after 1 hr by DCFH-DA staining-based flow cytometric analysis relative to untreated control; assay type: functional; how it was run: as §4
[9] = Effect on cellular respiration in rat RGC5 cells assessed as increase in mitochondrial oxygen consumption at 10 uM after 24 hrs by fluorescence assay relative to vehicle-treated control; assay type: functional
How it was run: (§5)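 RGC-5 cells (DMEM, 10% FBS, phenol-red free) at 70,000 per well in 384-well oxygen biosensor plates, allowed to attach 20–30 min. Compounds added from DMSO stock via PBS dilution, final 3 or 10 µM, 0.1% DMSO. Six vehicle and six FCCP wells per plate. Incubated at 37 °C, 5% CO₂ for 1.5 or 24 h. Fluorescence read at 485/630 nm and expressed as fold change over vehicle at each time point. Two-tailed t test.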

[10] = Effect on cellular respiration in rat RGC5 cells assessed as increase in mitochondrial oxygen consumption at 3 uM after 24 hrs by fluorescence assay relative to vehicle-treated control; assay type: functional; how it was run: as §5
[11] = Effect on cellular respiration in rat RGC5 cells assessed as increase in mitochondrial oxygen consumption at 10 uM after 1.5 hrs by fluorescence assay relative to vehicle-treated control; assay type: functional; how it was run: as §5
[12] = Effect on cellular respiration in rat RGC5 cells assessed as increase in mitochondrial oxygen consumption at 3 uM after 1.5 hrs by fluorescence assay relative to vehicle-treated control; assay type: functional; how it was run: as §5
[13] = Inhibition of NADH-ubiquinone oxidoreductase activity in bovine heart submitochondrial particles using coenzyme Q1 as substrate after 5 mins by spectrophotometric analysis; set-up: species or system Bos taurus
How it was run: (§6)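 Twelve micrograms of bovine heart SMPs incubated 5 min at 39 °C with compound in 50 mM phosphate buffer, pH 7.4, with 0.25 M sucrose, 1 mM MgCl₂, antimycin A and 2 mM KCN. Reaction started with NADH and coenzyme Q₁ (each 50 µM). Decrease in NADH absorbance read at 340 nm. IC₅₀ and maximum achievable inhibition reported.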

Bos taurus [14] = species: Bos taurus; test: Inhibition of NADH oxidase in bovine heart submitochondrial particles at 10 uM after 5 mins by spectrophotometric analysis relative to untreated control; set-up: scale not given: the % may be the effect or the level left
How it was run: (§7)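 Bovine heart SMPs, stored in 0.25 M sucrose/10 mM Tris–HCl pH 7.4, were assayed at 30 µg protein/mL in 50 mM Hepes pH 7.5 with 5 mM MgCl₂ at 30 °C. SMPs pre-equilibrated with inhibitor for 5 min. NADH oxidation followed at 340 nm (ε 6.22 mM⁻¹ cm⁻¹). Initial rates taken from the linear trace and expressed relative to untreated control.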

Bos taurus [15] = species: Bos taurus; test: Inhibition of NADH oxidase in bovine heart submitochondrial particles at 5 uM after 5 mins by spectrophotometric analysis relative to untreated control; set-up: scale not given: the % may be the effect or the level left; how it was run: as §7
Bos taurus [16] = species: Bos taurus; test: Inhibition of NADH oxidase in bovine heart submitochondrial particles at 1 uM after 5 mins by spectrophotometric analysis relative to untreated control; set-up: scale not given: the % may be the effect or the level left; how it was run: as §7
Bos taurus [17] = species: Bos taurus; test: Inhibition of NADH-ubiquinone oxidoreductase activity in bovine heart submitochondrial particles using coenzyme Q1 as substrate after 5 mins by spectrophotometric analysis relative to untreated control; how it was run: as §6

Row | SMILES | Activity (CCRF-CEM [1]) [%] | Activity (CCRF-CEM [2]) [%] | Activity (CCRF-CEM [3]) [%] | Activity (CCRF-CEM [4]) [%] | Activity (CCRF-CEM [5]) [%] | Activity (CCRF-CEM [6]) [%] | Activity (CCRF-CEM [7]) [%] | Activity (CCRF-CEM [8]) [%] | fold change (FC) [9] | fold change (FC) [10] | fold change (FC) [11] | fold change (FC) [12] | IC50 [13] [µM] | activity (Bos taurus [14]) [%] | activity (Bos taurus [15]) [%] | activity (Bos taurus [16]) [%] | Imax (Bos taurus [17]) [%]
1 | CCCCCCCCCCCCCCCC1=C(C)C(=O)C(OC)=C(OC)C1=O | 94 | 90 | 87 | 82 | 92 | 86 | 100 | 100 | 1.52 | 1.49 | 1.15 | 1.14 | > 30 | 59.7 | 66.3 | 85.2 | 
2 | COC1=C(OC)C(=O)C(CCCCCCCCCCO)=C(C)C1=O [IDEBENONE] | 74 | 71 | 38 | 25 | 59 | 35 | 65 | 45 | 0.98 | 0.98 | 0.99 | 1.12 | 5.8 | 13.4 | 20.3 | 58.3 | 75
3 | COC1=C(OC)C(=O)C(CCCCCCCCCCC2CCCCC2)=C(C)C1=O | 93 | 87 | 83 | 76 | 91 | 84 | 100 | 100 | 1.51 | 1.06 | 1.21 | 1.17 | 14.9 | 78.7 | 81.9 | 88.3 | 55.4
4 | CCCCCCCCCCC1=C(C)C(=O)C(OC)=C(OC)C1=O [DECYLUBIQUINONE] | 87 | 79 | 62 | 69 | 88 | 78 | 95 | 80 | 1.08 | 0.99 | 1.2 | 1.19 | > 30 | 61.5 | 83.3 | 93.5 | 
5 | COC1=C(OC)C(=O)C(CCCCCCCCCCN=[N+]=[N-])=C(C)C1=O | 92 | 72 | 21 | 11 | 65 | 50 | 87 | 71 | 1.01 | 1.68 | 0.97 | 1.01 | > 30 | 64 | 75 | 89.8 | 
6 | COC1=C(OC)C(=O)C(CCCCCCCCC(C)(C)C)=C(C)C1=O | 93 | 72 | 43 | 9 | 85 | 70 | 100 | 88 | 1.16 | 1.55 | 1.05 | 1.08 | 14.7 | 36.2 | 50.6 | 68.3 | 69
